Assay outcomes from PubChem.
Dynein transport – inhibitors of GR-EGFP nuclear translocation, primary screen, dynein cargo transport inhibitor project, imaging, high-content, 3617.4 mouse cells; z-score, hits read low; 220,000 tested, 0.47% active; test concentration mostly 20 µM; stimulated with dexamethasone, 1 µM; hits give low values; AID 1381, 2008;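 active = plate z-score of nuclear minus cytoplasmic receptor signal below a set negative limit, without overly bright fluorescence or cell loss, cut at about -3.5 in these data, passing the limit was not always enough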;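 also: z-score of nuclear minus cytoplasmic ring GR-EGFP intensity difference per well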
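Also added – dexamethasone, 1.0 µM final · Buffer or medium – tet-free, stripped-serum medium · Schedule – induction 48 h, compound 1 h, agonist 30 min · Detection – formaldehyde fixation, Hoechst nuclear stain, 10x automated fluorescence imaging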
Autophagy mod – autophagy modulators in MEF cells, primary screen, imaging, high-content, MEF GFP-LC3. calls only at 10 µM (by protocol). MEF GFP-LC3 puncta imaging; test concentration mostly 10 µM. AID 463193, 2010. 190,000 tested, 0.98% active;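 active = percentage of spot-positive cells more than 3 SD above its plate mean, without a fluorescence outlier flag or 80% toxicity; inconclusive = no clear call, values can overlap the other calls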
ROMK mod – ROMK potassium channel modulators, primary screen, cell-based, thallium flux, MLSMR library. ATP-sensitive inward rectifier potassium channel 1 (Homo sapiens), P48048. Tet-inducible ROMK, thallium flux fluorescence; actives lie on both sides. B-score at 10 µM. 130,000 tested, 2% active. AID 1918, 2009;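 active = signal ratio slope over the read window, or its plate-corrected B-score, at least 3 SD from the plate mean, either direction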;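 also: B-score of the F/F0 ratio slope over 7 to 12 s after thallium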
Cl transport mod – KCC2 cotransporter modulators, thallium flux, primary screen, cell-based, HEK293 KCC2, FluoZin-2 fluorescence, MLSMR | Solute carrier family 12 member 5 (Homo sapiens), Q9H2X9 | KCC2 cells, thallium flux FluoZin-2 fluorescence | B-score of Tl+ flux slope (higher = more flux/activation; lower = inhibition) at 10 µM | 190,000 tested, 2.2% active | AID 1456, 2008;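 active = thallium flux slope and its plate-corrected score both differing from the plate sample mean at a set confidence after two filtering rounds, in either direction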;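 also: slope of fluorescence scaled to starting intensity during 10 to 20 s after thallium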
Target sequence (Q9H2X9 whole entry, looked up): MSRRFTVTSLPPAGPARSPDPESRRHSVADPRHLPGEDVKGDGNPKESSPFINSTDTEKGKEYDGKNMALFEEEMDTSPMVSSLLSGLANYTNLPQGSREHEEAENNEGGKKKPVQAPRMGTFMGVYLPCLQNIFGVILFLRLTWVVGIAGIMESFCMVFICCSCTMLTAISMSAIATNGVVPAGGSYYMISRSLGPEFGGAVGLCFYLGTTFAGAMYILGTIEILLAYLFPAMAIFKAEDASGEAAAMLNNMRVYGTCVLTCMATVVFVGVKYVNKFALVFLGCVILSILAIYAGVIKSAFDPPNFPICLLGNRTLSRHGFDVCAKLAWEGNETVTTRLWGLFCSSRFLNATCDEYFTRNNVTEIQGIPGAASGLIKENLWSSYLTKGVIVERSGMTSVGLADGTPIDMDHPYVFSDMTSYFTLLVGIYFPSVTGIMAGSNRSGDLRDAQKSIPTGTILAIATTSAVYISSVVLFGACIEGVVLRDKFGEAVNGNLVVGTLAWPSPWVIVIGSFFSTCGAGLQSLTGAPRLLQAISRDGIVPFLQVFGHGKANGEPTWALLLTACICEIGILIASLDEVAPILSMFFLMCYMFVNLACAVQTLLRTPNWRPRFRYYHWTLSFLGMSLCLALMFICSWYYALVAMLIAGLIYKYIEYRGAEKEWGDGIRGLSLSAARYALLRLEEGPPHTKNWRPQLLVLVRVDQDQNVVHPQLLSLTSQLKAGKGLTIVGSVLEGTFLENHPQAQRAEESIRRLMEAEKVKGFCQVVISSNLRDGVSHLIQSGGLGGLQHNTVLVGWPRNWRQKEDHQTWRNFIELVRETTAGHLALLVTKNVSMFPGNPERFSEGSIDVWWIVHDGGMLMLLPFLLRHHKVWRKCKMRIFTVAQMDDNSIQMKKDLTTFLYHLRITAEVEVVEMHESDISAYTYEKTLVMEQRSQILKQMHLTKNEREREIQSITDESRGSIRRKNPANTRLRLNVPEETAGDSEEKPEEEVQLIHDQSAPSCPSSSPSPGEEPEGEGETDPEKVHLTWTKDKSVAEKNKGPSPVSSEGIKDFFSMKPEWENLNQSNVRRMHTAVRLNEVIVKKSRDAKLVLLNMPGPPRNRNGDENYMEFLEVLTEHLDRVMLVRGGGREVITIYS
DTT redox prof – compounds producing H2O2 with reducing agent – biochemical, NIH compound library profiling, artefact control for MLSCN library redox annotation, primary screen; DTT-dependent redox cycling H2O2, phenol red/HRP absorbance; 100% = 100 µM peroxide control, 0% = buffer; activation, % at 10 µM; 200,000 tested, 0.03% active; AID 878, 2007;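 active = activation of at least 50% relative to the plate's high and low controls in the primary single-dose screen; inactive = activation below 50%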;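 also: compound incubated with DTT at 0.8 mM final as the reducing agent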
KCC2 secondary – KCC2 modulators in sodium-free buffer, confirmation, cell-based, HEK293 KCC2, thallium flux, secondary assay. normalised thallium flux (F/F0 slope) at 10 µM. 3,700 tested, 15% active. FluoZin2 fluorescence; hits give high values. shares compounds with Cl transport mod;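 active = thallium flux slope above the same plate's solvent-only control mean plus 3 SD; inconclusive = the two replicate wells disagree; inactive = no significant difference from solvent-only control wells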
KCC2 bumet counter – thallium flux persisting under bumetanide in KCC2 cells, confirmation, counter-screen for KCC2 modulator project, cell-based, HEK293 KCC2, FluoZin2, secondary assay 3 | HEK293-KCC2 + bumetanide/ouabain; hits give high values | normalized thallium flux at 10 µM | shares compounds with Cl transport mod | 3,700 tested, 49% active;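 active = thallium entry rate above the same plate's blocked-transporter control wells by more than 3 SD; inconclusive = the two repeat wells disagree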;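 also: raw slope of fluorescence over initial fluorescence between 10 and 20 s after thallium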
KCC2 sec2 – KCC2 modulators without ouabain present, confirmation, cell-based, HEK293 KCC2, thallium flux, FluoZin2, secondary assay 2. shares compounds with Cl transport mod. thallium flux FluoZin2 fluorescence; actives lie on both sides; F/F0 rise rate, 10–20 s post-thallium. normalized thallium flux at 10 µM. 3,700 tested, 23% active;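 active = thallium flux slope more than 3 SD above or below the plate's solvent-only control mean, mostly below; inconclusive = the two repeat wells disagreed; inactive = no significant shift from solvent-only controls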
HEK293 Tl flux – thallium flux modulation in parental HEK cells, confirmation, counter-screen for KCC2 modulator project, cell-based, counterscreen 1. shares compounds with Cl transport mod. HEK293 parental cells, thallium flux FluoZin2, ouabain; baseline-ratio fluorescence slope, 10–20 s after thallium. thallium flux rate (normalised fluorescence) at 10 µM. 3,700 tested, 46% active;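 active = thallium flux rate significantly above the same plate's solvent-only control wells, beyond their mean plus 3 SD; inconclusive = the two replicate wells gave conflicting results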
KCC2 retest ouab – KCC2 inhibitors and activators, ouabain retest, confirmation, HEK-KCC2 cells; AID 1717, 2009; raw Tl+ flux slope (below DMSO = inhibition, above = activation) at 10 µM; shares compounds with Cl transport mod; 3,700 tested, 48% active; HEK293-KCC2, thallium flux FluoZin2 fluorescence; bidirectional: low = inhibitor, high = activator;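 active = thallium flux slope beyond 3 SD from same-plate DMSO control mean in most replicates, usually higher, sometimes lower; inconclusive = repeat tests gave conflicting results; inactive = no significant difference from controls in most replicates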;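 also: slope of initial-normalized fluorescence between seconds 10 and 20 after thallium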
HEK293 Tl flux2 – native HEK Tl+ uptake effects, second counter-screen – HEK cells, counterscreen 2, counter-screen for KCC2 modulator project, confirmation. shares compounds with Cl transport mod. AID 1718, 2009. thallium flux slope at 10 µM. 3,700 tested, 33% active. HEK293 parental, thallium flux FluoZin-2 fluorescence slope;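 active = thallium flux slope above the same plate's solvent-control mean plus 3 SD in both duplicate wells; inconclusive = duplicate wells that disagreed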;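 also: run without ouabain in cells lacking the KCC2 cotransporter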
Large screens that a line does not name were inactive (follow-up assays come after a bar, where shown). This is a sample that favours compounds with a hit; in the whole collection about 4.1% have one here.

CC(=O)N1CCN(C(=S)c2cccc([N+](=O)[O-])c2)CC1	none
COc1ccc(C(=O)Nc2nncs2)cc1S(=O)(=O)N1CC(c2ccccc2)CC1=O (stereo unspecified)	none (no result: ROMK mod, Cl transport mod) | KCC2 secondary inactive | KCC2 bumet counter inactive | KCC2 sec2 inactive | HEK293 Tl flux inactive | KCC2 retest ouab inconclusive | HEK293 Tl flux2 inactive
CC1CCC/C(=N\NC(=S)NCc2ccccc2)C1 (stereo unspecified)	Cl transport mod 8.1 (no result: ROMK mod) | KCC2 secondary inactive | KCC2 bumet counter 0.01 | KCC2 sec2 inactive | HEK293 Tl flux inconclusive | KCC2 retest ouab inactive | HEK293 Tl flux2 inactive
Cc1noc(C)c1C(=O)OCC(=O)C12CC3CC(CC(C3)C1)C2	none
C/C(N)=C(/C#N)C(=O)CSc1cc(C)c2cc(C)cc(C)c2n1	Autophagy mod active, Cl transport mod 4.1 | KCC2 secondary inactive | KCC2 bumet counter inactive | KCC2 sec2 inactive | HEK293 Tl flux inconclusive | KCC2 retest ouab inactive | HEK293 Tl flux2 inactive
CC(Sc1nc2cc([N+](=O)[O-])ccc2n1-c1ccc(F)cc1)C(=O)NCc1ccc2c(c1)OCO2 (stereo unspecified)	Cl transport mod 9.95 | KCC2 secondary inactive | KCC2 bumet counter 0.0146 | KCC2 sec2 inactive | HEK293 Tl flux 0.013 | KCC2 retest ouab inactive | HEK293 Tl flux2 0.0123
CCOC(=O)c1c(-c2ccco2)csc1NC(=O)CSc1nnc(N)s1	none (no result: ROMK mod)
O=C(CSc1nccc(=O)[nH]1)Nc1cccc(S(=O)(=O)N2CCOCC2)c1	none
Cc1ccc(NC(=O)CSc2ncnc3ccccc23)cc1S(=O)(=O)N1CCCCC1	none
Cc1cc(C(=O)CSc2nnc(-c3cccc(F)c3)n2N)c(C)n1Cc1ccc2c(c1)OCO2	none (no result: Cl transport mod) | KCC2 secondary inactive | KCC2 bumet counter inactive | KCC2 sec2 inactive | HEK293 Tl flux inactive | KCC2 retest ouab inactive | HEK293 Tl flux2 inactive
COC(=O)CCN(C(=O)c1ccc(OC(C)=O)cc1)c1ccccn1	Cl transport mod -3.8 (no result: ROMK mod) | KCC2 secondary inactive | KCC2 bumet counter inactive | KCC2 sec2 inactive | HEK293 Tl flux inactive | KCC2 retest ouab inactive | HEK293 Tl flux2 inactive
CC(NS(=O)(=O)c1ccc(OCC(=O)Nc2cccc([N+](=O)[O-])c2)cc1)c1ccccc1 (stereo unspecified)	none (no result: ROMK mod)
CC(C)CCNC(=O)c1csc2c1CCCCC2	none
Cc1cc2oc(=O)cc(CN3CCOCC3)c2cc1C	Cl transport mod 6.87 | KCC2 secondary inactive | KCC2 bumet counter inactive | KCC2 sec2 0.0263 | HEK293 Tl flux inactive | KCC2 retest ouab inactive | HEK293 Tl flux2 inactive
O=C(Nc1ccc(Cl)cn1)C1CCCN1S(=O)(=O)c1ccc(Cl)cc1 (stereo unspecified)	none (no result: Cl transport mod) | KCC2 secondary inactive | KCC2 bumet counter inactive | KCC2 sec2 inactive | HEK293 Tl flux inconclusive | KCC2 retest ouab inactive | HEK293 Tl flux2 inactive
CCN(CC)c1ccc(NC(=S)NC(=O)c2ccco2)cc1	Cl transport mod 69.4 | KCC2 secondary 0.0431 | KCC2 bumet counter 0.171 | KCC2 sec2 inconclusive | HEK293 Tl flux inconclusive | KCC2 retest ouab 0.115 | HEK293 Tl flux2 inconclusive
COC(=O)c1cnc(NNC(=O)c2ccc([N+](=O)[O-])cc2)nc1C(F)(F)F	Cl transport mod 3.5 (no result: Autophagy mod, ROMK mod, DTT redox prof) | KCC2 secondary inactive | KCC2 bumet counter 0.011 | KCC2 sec2 inactive | HEK293 Tl flux inconclusive | KCC2 retest ouab inactive | HEK293 Tl flux2 inactive
Cc1ccc(S(=O)(=O)N(C)c2ccc3sc(C)nc3c2)cc1	none
Cc1ccc2c(n1)sc1c(-c3ccccc3)c(C#N)c(N)nc12	none (no result: ROMK mod)
O=C(NC1CCCC1)C(c1ccncc1)N(C(=O)c1csnn1)C1CCCC1 (stereo unspecified)	none
O=C(Cn1c(-c2ccccc2)noc1=O)Nc1ccc(N2CCCCCC2)cc1	none (no result: Cl transport mod) | KCC2 secondary inactive | KCC2 bumet counter inactive | KCC2 sec2 inactive | HEK293 Tl flux inactive | KCC2 retest ouab 0.016 | HEK293 Tl flux2 inactive
Cn1c(C(=O)OC(C(=O)NC2CCCC2)c2cccnc2)cc2sccc21 (stereo unspecified)	Cl transport mod -2.7 (no result: ROMK mod) | KCC2 secondary inactive | KCC2 bumet counter inactive | KCC2 sec2 inactive | HEK293 Tl flux inactive | KCC2 retest ouab 0.045 | HEK293 Tl flux2 0.011
CCCCNC(=S)NCCN1CCN(C(=S)NCCCC)CC1	none
Cc1cc(Cl)ccc1Oc1ccccc1C(=O)CC#N	Cl transport mod -5.5 | KCC2 secondary inactive | KCC2 bumet counter inactive | KCC2 sec2 inconclusive | HEK293 Tl flux inactive | KCC2 retest ouab inconclusive | HEK293 Tl flux2 inactive
CCOC(=O)c1sc(C)c2c(=O)n(Cc3ccc(Cl)cc3)c(C)nc12	none (no result: ROMK mod)
Cc1ccc2c(Cl)cc(Cl)c(OCC(=O)OCC(=O)Nc3ccc(C#N)cc3)c2n1	none (no result: ROMK mod)
Cc1ccc([N+](=O)[O-])cc1N	none
COC(C[C@@H]1O[C@@H]1C(=O)COCc1ccccc1)OC	none (no result: Autophagy mod, ROMK mod, DTT redox prof)
Nc1c(C(=O)c2ccccc2)sc2snc(SCC(=O)c3ccccc3)c12	none (no result: ROMK mod, Cl transport mod) | KCC2 secondary inactive | KCC2 bumet counter inactive | KCC2 sec2 inactive | HEK293 Tl flux inactive | KCC2 retest ouab inactive | HEK293 Tl flux2 inactive
